Laboratory results taken from ChEMBL document CHEMBL4038301 (J Med Chem, 2017).
Values belong to the molecule of their own block, whether it stands above or below them.

How the values were obtained:
Rattus norvegicus [1] = test: Terminal half life in Sprague-Dawley rat at 1 mg/kg, iv up to 24 hrs post dose by LC/MS/MS analysis; format: ADME, organism-based; conditions: in vivo
Outline: (§1)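 Male Sprague–Dawley rats (250–350 g, n=2), dual-cannulated (carotid artery and jugular vein). Dosed 1.0 mg/kg IV into the jugular vein in 10% ethanol, 50–70% PEG 400 and 20–40% saline.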

Rattus norvegicus [2] = test: MRT in Sprague-Dawley rat at 1 mg/kg, iv up to 24 hrs post dose by LC/MS/MS analysis; format: ADME, organism-based; conditions: in vivo
Rattus norvegicus [3] = test: Volume of distribution at steady state in Sprague-Dawley rat at 1 mg/kg, iv up to 24 hrs post dose by LC/MS/MS Analysis; format: ADME, organism-based; conditions: in vivo; outline: as §1
[4] = Total plasma concentration in Sprague-Dawley rat at 10 mg/kg, po after 1 hr post dose by LC/MS/MS analysis; format: ADME, organism-based
[5] = Total drug level in Sprague-Dawley rat brain at 10 mg/kg, po after 1 hr post dose by LC/MS/MS analysis; format: ADME, organism-based; conditions: read-out: Drug uptake
[6] = Ratio of drug level in Sprague-Dawley rat brain to plasma at 10 mg/kg, po after 1 hr post dose by LC/MS/MS analysis; format: ADME, organism-based
Plasma = test: Unbound plasma concentration in Sprague-Dawley rat at 10 mg/kg, po after 1 hr post dose by LC/MS/MS analysis; format: ADME, organism-based; conditions: in vivo
Brain [7] = test: Unbound drug level in Sprague-Dawley rat brain at 10 mg/kg, po after 1 hr post dose by LC/MS/MS analysis; format: ADME, organism-based; conditions: in vivo
[8] = Ratio of unbound drug level in Sprague-Dawley rat brain to plasma at 10 mg/kg, po after 1 hr post dose by LC/MS/MS analysis; format: ADME, organism-based
Rattus norvegicus [9] = test: Tmax in Sprague-Dawley rat at 10 mg/kg administered via nasogastric gavage up to 24 hrs by LC/MS/MS analysis; format: ADME, organism-based; conditions: in vivo, po
Rattus norvegicus [10] = test: Cmax in Sprague-Dawley rat at 10 mg/kg, administered via nasogastric gavage up to 24 hrs by LC/MS/MS analysis; format: ADME, organism-based; design: dose 10 mg/kg, route nasogastric; conditions: in vivo, po
Rattus norvegicus [11] = test: AUC in Sprague-Dawley rat at 10 mg/kg, administered via nasogastric gavage up to 24 hrs by LC/MS/MS analysis; format: ADME, organism-based; design: time < 24 hr, dose 10 mg/kg, route nasogastric; conditions: in vivo, po
Rattus norvegicus [12] = test: Oral bioavailability in Sprague-Dawley rat at 10 mg/kg, administered via nasogastric gavage up to 24 hrs by LC/MS/MS analysis; format: ADME, organism-based; conditions: in vivo
[13] = (§2) Terminal half life in cynomolgus monkey at 0.5 mg/kg, iv up to 24 hrs by LC/MS/MS analysis; format: ADME, organism-based, Macaca fascicularis; conditions: in vivo, read-out: beta t1/2
Cynomolgus monkey [14] = test: MRT in cynomolgus monkey at 0.5 mg/kg, iv up to 24 hrs by LC/MS/MS analysis; format: ADME, organism-based, Macaca fascicularis; conditions: in vivo
[15] = Plasma clearance in cynomolgus monkey at 0.5 mg/kg, iv up to 24 hrs by LC/MS/MS analysis; format: ADME, organism-based, Macaca fascicularis
Cynomolgus monkey [16] = test: Cmax in cynomolgus monkey at 5 mg/kg administered via nasogastric gavage up to 24 hrs by LC/MS/MS analysis; format: ADME, organism-based, Macaca fascicularis; design: dose 5 mg/kg, route nasogastric; conditions: in vivo, po
Cynomolgus monkey [17] = test: AUC in cynomolgus monkey at 5 mg/kg administered via nasogastric gavage up to 24 hrs by LC/MS/MS analysis; format: ADME, organism-based, Macaca fascicularis; design: dose 5 mg/kg, time < 24 hr, route nasogastric; conditions: in vivo, po
Cynomolgus monkey [18] = test: Oral bioavailability in cynomolgus monkey at 5 mg/kg administered via nasogastric gavage up to 24 hrs by LC/MS/MS analysis; format: ADME, organism-based, Macaca fascicularis; conditions: in vivo
Cynomolgus monkey [19] = test: as §2; format: ADME, organism-based, Macaca fascicularis; conditions: in vivo, 24 h
[20] = Apparent permeability across apical to basolateral side in MDCK cells expressing human MDR1 at 2 uM after 30 mins by LC-MS/MS; format: ADME, cell-based, Canis lupus familiaris; conditions: dog, 0.5 h
[21] = Apparent permeability across basolateral to apical side in MDCK cells expressing human MDR1 at 2 uM after 30 mins by LC-MS/MS; format: ADME, cell-based, Canis lupus familiaris; conditions: dog, 0.5 h
[22] = Apparent permeability across apical to basolateral side in human Caco2 cells at 2 uM after 10 mins by LC-MS/MS; format: ADME, cell-based; conditions: caco-2, 10 min
[23] = Intrinsic clearance in human cryopreserved hepatocytes assessed per million cells at 5 uM measured after 15 to 120 mins by LC/MS/MS analysis; format: ADME, cell-based, Hepatocyte
Outline: (§3)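 Pooled human cryopreserved hepatocytes (19 donors, mixed gender), thawed and resuspended in KHB. Compound 5 µM final, shaken at 37 °C. Aliquots quenched in acetonitrile with carbamazepine at 0, 15, 30, 60 and 120 min. Percent parent remaining measured by LC/MS/MS. Midazolam served as positive control.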

[24] = Half life in human cryopreserved hepatocytes at 5 uM measured by LC/MS/MS analysis; format: ADME, cell-based, Hepatocyte; outline: as §3
[25] = Drug level in Harlan CD1 mouse brain at 3 mg/kg, ip at 15 mins; format: ADME, organism-based; conditions: read-out: Drug uptake
[26] = Drug metabolism in cynomolgus monkey hepatic S9 fraction assessed as AO-mediated metabolite formation by LC/MS analysis; format: ADME, Macaca fascicularis, Liver
Brain [27] = test: Unbound concentration in Harlan CD1 mouse brain at 3 mg/kg, ip at 15 mins by equilibrium dialysis method; format: ADME, organism-based; conditions: in vivo
[28] = Plasma clearance in cynomolgus monkey at 0.2 mg/kg, iv up to 24 hrs by LC/MS/MS analysis; format: ADME, organism-based, Macaca fascicularis

Structure (SMILES): CCc1cccc(NC(=O)c2cc(Oc3cncnc3)cc(C)n2)n1
beta t1/2 (Rattus norvegicus [1]): 6.73 h | MRT (Rattus norvegicus [2]): 1.33 h | Vdss (Rattus norvegicus [3]): 6.6 L/kg

Structure (SMILES): Cc1cc(Oc2cncc(F)c2)cc(C(=O)Nc2ccc(F)cn2)n1
beta t1/2 (Rattus norvegicus [1]): 4.68 h | MRT (Rattus norvegicus [2]): 3.47 h | Vdss (Rattus norvegicus [3]): 1.9 L/kg | Cp(f) (Plasma): 38.6 nM | Drug uptake(free) (Brain [7]): 31.6 nM | K(p,uu,brain) [8]: 0.82 | Tmax (Rattus norvegicus [9]): 1.5 h | Cmax (Rattus norvegicus [10]): 3330 nM | AUC (Rattus norvegicus [11]): 38 µM·h | F (Rattus norvegicus [12]): 71% | half-life [13]: 9.38 h | MRT (Cynomolgus monkey [14]): 5.05 h | clearance [15]: 13.3 mL/min/kg | Cmax (Cynomolgus monkey [16]): 1360 nM | AUC (Cynomolgus monkey [17]): 6.43 µM·h | F (Cynomolgus monkey [18]): 35%

Structure (SMILES): Cc1cccc(NC(=O)c2cc(Oc3cncc(F)c3)cc(C)n2)n1
beta t1/2 (Rattus norvegicus [1]): 4.47 h | MRT (Rattus norvegicus [2]): 2 h | Vdss (Rattus norvegicus [3]): 4.5 L/kg

Structure (SMILES): Cc1cc(Oc2cncc(F)c2)cc(C(=O)Nc2cccc(F)n2)n1
beta t1/2 (Rattus norvegicus [1]): 1.37 h | MRT (Rattus norvegicus [2]): 2.62 h | Vdss (Rattus norvegicus [3]): 11 L/kg

Structure (SMILES): Cc1cccc(NC(=O)c2cc(Oc3cncnc3)cc(C)n2)n1
beta t1/2 (Rattus norvegicus [1]): 1.75 h | MRT (Rattus norvegicus [2]): 0.65 h | Vdss (Rattus norvegicus [3]): 1.6 L/kg

Next, values leading:

beta t1/2 (Rattus norvegicus [1]): 3.82 h | MRT (Rattus norvegicus [2]): 3.18 h | Vdss (Rattus norvegicus [3]): 1.2 L/kg | concentration at 1 h [4]: 4820 nM | concentration at 1 h [5]: 3220 nM | BPR [6]: 0.67 | Cp(f) (Plasma): 390 nM | Drug uptake(free) (Brain [7]): 142 nM | K(p,uu,brain) [8]: 0.36
Structure (SMILES): Cc1cc(Oc2cnc(C)nc2)cc(C(=O)Nc2ccc(F)cn2)n1

beta t1/2 (Rattus norvegicus [1]): 6.5 h | MRT (Rattus norvegicus [2]): 1.55 h | Vdss (Rattus norvegicus [3]): 1.8 L/kg | concentration at 1 h [4]: 3000 nM | concentration at 1 h [5]: 2580 nM | Cp(f) (Plasma): 318 nM | Drug uptake(free) (Brain [7]): 201 nM | Tmax (Rattus norvegicus [9]): 0.5 h | Cmax (Rattus norvegicus [10]): 4340 nM | AUC (Rattus norvegicus [11]): 14.6 µM·h | F (Rattus norvegicus [12]): 53% | beta t1/2 (Cynomolgus monkey [19]): 5.03 h | MRT (Cynomolgus monkey [14]): 2.72 h | clearance [15]: 15.5 mL/min/kg | Cmax (Cynomolgus monkey [16]): 1720 nM | AUC (Cynomolgus monkey [17]): 7.32 µM·h | F (Cynomolgus monkey [18]): 44% | Papp [20]: 6.2 ×10⁻⁶ cm/s | Papp [21]: 7.2 ×10⁻⁶ cm/s | Papp [22]: 6.5 ×10⁻⁶ cm/s | CLH [23]: 1.43 µL/min | t1/2 [24]: 5.37 h | concentration at […] [25]: 1480 nM | Drug metabolism [26]: Metabolite_Detected | Drug uptake(free) (Brain [27]): 115 nM
Structure (SMILES): Cc1cc(Oc2cncnc2)cc(C(=O)Nc2ccc(F)cn2)n1

F (Rattus norvegicus [12]): < 5% | clearance [28]: 24 mL/min/kg
Structure (SMILES): Cc1csc(NC(=O)c2cc(F)cc(Oc3cncnc3)c2)n1
